# Assay results as given in ChEMBL document CHEMBL1221186, “Enhancement of capillary leakage and restoration of lymphocyte egress by a chiral S1P1 antagonist in vivo” (Nat Chem Biol, 2006).
# Activity calls are given as the source filed them. The rule behind the calls is not given here.
# How the values were obtained:
# [1] = target: T1, Sphingosine 1-phosphate receptor 1 (Homo sapiens, UniProt P21453); assay: Antagonist activity at human S1P1 receptor expressed in CHO cells assessed as inhibition of S1P-induced [35S]GTPgamma binding; assay type: functional, cell-based
# Outline: (§1)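 Membranes from CHO cells stably expressing human S1P1. [35S]GTPγS binding with serial dilutions of S1P or SEW2871 added (1–10 µg protein per well), with or without 30 min antagonist preincubation. Binding was normalized to the percentage induced by maximal S1P. Ki derived from the agonist EC50 shift.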
# [2] = target: T1, Sphingosine 1-phosphate receptor 1; assay: Antagonist activity at human S1P1 receptor expressed in CHO cells assessed as inhibition of SEW2871-induced [35S]GTPgamma binding; assay type: functional, cell-based; outline: as §1
# [3] = species: Mus musculus; assay: Inhibition of SEW2871-induced protection against VEGF-induced capillary leakage in Balb/cByJ mouse assessed as skin leakage of Evans blue dye from plasma into interstitial spaces by Miles assay; assay type: functional, organism-based; conditions: Skin of body
# Outline: (§2)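 Male Balb/cByJ mice (30 g) got i.p. vehicle (10 mM Na2CO3, 2% β-hydroxypropyl-cyclodextran) or antagonist 10 mg/kg, then oral SEW2871 20 mg/kg or vehicle. At 4.5 h, 0.5% Evans blue was given i.v. Intradermal murine VEGF165 (100 ng) or PBS/0.1% BSA was injected in triplicate. After 30 min, skin biopsies were extracted in formamide at 58 °C and read at 565 nm (VEGF minus BSA). ANOVA/Bonferroni.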
# [4] = tested on: Mus musculus; assay: Toxicity in ip dosed C57BL1/6J mouse assessed as induction of spontaneous pulmonary edema by Evan blue dye leakage assay; assay type: organism-based; conditions: in vivo
# [5] = tested on: Mus musculus; assay: Inhibition of SEW2871-induced lymphocyte egress in C57BL1/6J mouse assessed as blood lymphocyte sequestration at 10 to 20 mg/kg, ip; assay type: functional, organism-based
# Outline: (§3)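 C57BL6 mice were given antagonist i.p. (10 mg/kg, or 3 mg/kg where stated) at the time of oral SEW2871 (up to 20 mg/kg) or vehicle. At 5 h, EDTA blood was taken for full blood counts and differential counts on a veterinary autoanalyzer calibrated for mouse. Blood lymphocyte data pooled n=12 per group; Student's t-test.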
# [6] = tested on: Mus musculus; assay: Inhibition of SEW2871-induced lymphocyte maturation in C57BL1/6J mouse assessed as medullary thymocyte phenotypic maturation at 10 to 20 mg/kg, ip; assay type: functional, organism-based
# Outline: (§4)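 Mice received oral SEW2871 (20 mg/kg) with or without i.p. antagonist (10 mg/kg). Thymi were removed at 5 h and CD69 on single-positive CD4+ thymocytes was measured by flow cytometry. n=3.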
# [7] = tested on: Mus musculus; assay: Toxicity in ip dosed C57BL1/6J mouse assessed as effect on lymphocyte number at 10 mg/kg, ip; assay type: organism-based; set-up: dose 10 mg/kg, route intraperitoneal; conditions: in vivo; outline: as §3
# [8] = target: Sphingosine 1-phosphate receptor 2 (Homo sapiens) (UniProt O95136); assay: Antagonist activity at human S1P2 receptor expressed in CHO cells assessed as inhibition of S1P-induced [35S]GTPgamma binding at 10 uM; assay type: functional, cell-based
# Outline: (§5)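 Membranes from CHO cells expressing human S1P2, S1P3 or S1P5. [35S]GTPγS binding with serial dilutions of S1P added to membranes (1–10 µg protein per well), with or without 30 min preincubation. Antagonist concentrations were as previously described.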
# [9] = target: Sphingosine 1-phosphate receptor 3 (Homo sapiens) (UniProt Q99500); assay: Antagonist activity at human S1P3 receptor expressed in CHO cells assessed as inhibition of S1P-induced [35S]GTPgamma binding at 10 uM; assay type: functional, cell-based; outline: as §5
# [10] = target: Sphingosine 1-phosphate receptor 5 (Homo sapiens) (UniProt Q9H228); assay: Antagonist activity at human S1P5 receptor expressed in CHO cells assessed as inhibition of S1P-induced [35S]GTPgamma binding at 10 uM; assay type: functional, cell-based; outline: as §5
# [11] = target: Sphingosine 1-phosphate receptor 2 (Homo sapiens) (UniProt O95136); assay: Agonist activity at human S1P2 receptor expressed in CHO cells assessed as stimulation of [35S]GTPgamma binding at 10 uM; assay type: functional, cell-based; outline: as §5
# [12] = target: Sphingosine 1-phosphate receptor 3 (Homo sapiens) (UniProt Q99500); assay: Agonist activity at human S1P3 receptor expressed in CHO cells assessed as stimulation of [35S]GTPgamma binding at 10 uM; assay type: functional, cell-based; outline: as §5
# [13] = target: Sphingosine 1-phosphate receptor 5 (Homo sapiens) (UniProt Q9H228); assay: Agonist activity at human S1P5 receptor expressed in CHO cells assessed as stimulation of [35S]GTPgamma binding at 10 uM; assay type: functional, cell-based; outline: as §5
# [14] = target: T1, Sphingosine 1-phosphate receptor 1; assay: Inhibition of GFP-tagged human S1P1 receptor internalization expressed in HEK293 cells at 10 uM by fluorimetric assay; assay type: cell-based
# [15] = target: T1, Sphingosine 1-phosphate receptor 1; assay: Antagonist activity at human S1P1 receptor expressed in CHO cells assessed as inhibition of SEW2871-induced ERK1/2 phosphorylation at 10 uM by Western blot; assay type: functional, cell-based
# Outline: (§6)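 CHO cells stably expressing human S1P1 or S1P3 were grown to 50% confluence and serum-starved for 16 h. Cells were preincubated 1 h with antagonist at 10 µM, then stimulated 5 min with S1P or SEW2871 in serum-free medium with 0.1% fatty-acid-free BSA. Western blots of lysates gave phospho-ERK1/2 and phospho-Akt band intensities normalized to total ERK1/2 or Akt. n≥3.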
# [16] = target: T1, Sphingosine 1-phosphate receptor 1; assay: Antagonist activity at human S1P1 receptor expressed in CHO cells assessed as inhibition of SEW2871-induced Akt phosphorylation at 10 uM by Western blot; assay type: functional, cell-based; outline: as §6
# [17] = target: T1, Sphingosine 1-phosphate receptor 1; assay: Antagonist activity at human S1P1 receptor expressed in CHO cells assessed as inhibition of S1P-induced ERK1/2 phosphorylation at 10 uM by Western blot; assay type: functional, cell-based; outline: as §6
# [18] = target: T1, Sphingosine 1-phosphate receptor 1; assay: Antagonist activity at human S1P1 receptor expressed in CHO cells assessed as inhibition of S1P-induced Akt phosphorylation at 10 uM by Western blot; assay type: functional, cell-based; outline: as §6
# [19] = target: Sphingosine 1-phosphate receptor 3 (Homo sapiens) (UniProt Q99500); assay: Antagonist activity at human S1P3 receptor expressed in CHO cells assessed as inhibition of S1P-induced ERK1/2 phosphorylation at 10 uM by Western blot; assay type: functional, cell-based; outline: as §6
# [20] = target: Sphingosine 1-phosphate receptor 3 (Homo sapiens) (UniProt Q99500); assay: Antagonist activity at human S1P3 receptor expressed in CHO cells assessed as inhibition of S1P-induced Akt phosphorylation at 10 uM by Western blot; assay type: functional, cell-based; outline: as §6
# [21] = Plasma concentration in mouse at 10 mg/kg, ip after 5 hrs; assay type: ADME, organism-based; set-up: dose 10 mg/kg, route intraperitoneal
# Outline: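 Plasma concentration measured by LC-MS in mice 5 h after i.p. injection of 10 mg/kg.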
# [22] = Volume of distribution at steady state in cannulated rat at 1 mg/kg, iv by LC-MS method; assay type: ADME, organism-based; set-up: dose 1 mg/kg, route intravenous; conditions: in vivo, read-out: Vdss
# Outline: (§7)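 Cannulated rats (n=3) were given 1 mg/kg i.v. Plasma levels were followed by LC-MS to derive half-life, steady-state volume of distribution and plasma clearance.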
# [23] = Half life in cannulated rat at 1 mg/kg, iv by LC-MS method; assay type: ADME, organism-based; set-up: dose 1 mg/kg, route intravenous; conditions: in vivo; outline: as §7
# [24] = Plasma clearance in cannulated rat at 1 mg/kg, iv by LC-MS method; assay type: ADME, organism-based; set-up: dose 1 mg/kg, route intravenous; outline: as §7
# [25] = species: Mus musculus; assay: Potentiation of VEGF-induced capillary leakage in Balb/cByJ mouse assessed as skin leakage of Evans blue dye from plasma into interstitial spaces Miles assay; assay type: functional, organism-based; conditions: Skin of body; outline: as §2
# [26] = tested on: Mus musculus; assay: Toxicity in ip dosed C57BL1/6J mouse assessed as effect on percentage of lymphocyte within total WBCs counts in peripheral blood at 10 mg/kg, ip; assay type: organism-based; set-up: dose 10 mg/kg, route intraperitoneal; conditions: in vivo; outline: as §3
# [27] = tested on: Mus musculus; assay: Inhibition of SEW2871-induced lymphopenia in C57BL1/6J mouse at 3 mg/kg, ip; assay type: functional, organism-based; set-up: dose 3 mg/kg; outline: as §3
# [28] = tested on: Mus musculus; assay: Inhibition of SEW2871-induced loss of CD69 expression in single positive CD4+ thymocytes in thymic medulla of C57BL1/6J mouse at 10 mg/kg, ip by FACS method; assay type: functional, organism-based; set-up: dose 10 mg/kg; outline: as §4
# [29] = tested on: Mus musculus; assay: Effect on CD69 expression in single positive CD4+ thymocytes in thymic medulla of C57BL1/6J mouse at 10 mg/kg, ip by FACS method; assay type: organism-based; set-up: dose 10 mg/kg, route intraperitoneal; conditions: in vivo; outline: as §4
# [30] = tested on: Mus musculus; assay: Inhibition of SEW2871-induced medullary arrest of T cells in inguinal lymph nodes of BALB/c mouse at 10 mg/kg, iv by FITC-conjugated dextran staining based In vivo two-photon imaging method; assay type: functional, organism-based; set-up: dose 10 mg/kg; conditions: T-cell
# Outline: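 Adoptively transferred CFSE-labelled CD4+ T cells in BALB/c mice. Mice were dosed orally with SEW2871 (10 mg/kg), and the inguinal lymph node was imaged by intravital two-photon microscopy 4–6 h later. Medullary sinus labelled with footpad rhodamine-dextran. Antagonist 10 mg/kg given i.v. during imaging; instantaneous T-cell velocities tracked in medulla and cortex.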
# Sphingosine 1-phosphate receptor 3 (Homo sapiens), sequence (Q99500 whole entry): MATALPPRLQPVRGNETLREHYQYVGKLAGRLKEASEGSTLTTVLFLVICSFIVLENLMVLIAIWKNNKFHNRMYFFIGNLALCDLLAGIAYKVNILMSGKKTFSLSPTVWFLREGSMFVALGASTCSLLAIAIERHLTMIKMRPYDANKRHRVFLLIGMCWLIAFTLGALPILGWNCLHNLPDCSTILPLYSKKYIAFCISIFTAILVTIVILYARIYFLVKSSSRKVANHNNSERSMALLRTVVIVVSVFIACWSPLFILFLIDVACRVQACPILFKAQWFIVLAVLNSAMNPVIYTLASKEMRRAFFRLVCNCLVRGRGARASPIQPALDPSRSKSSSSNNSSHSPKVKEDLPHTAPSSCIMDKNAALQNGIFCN
# T1 sequence (P21453 whole entry): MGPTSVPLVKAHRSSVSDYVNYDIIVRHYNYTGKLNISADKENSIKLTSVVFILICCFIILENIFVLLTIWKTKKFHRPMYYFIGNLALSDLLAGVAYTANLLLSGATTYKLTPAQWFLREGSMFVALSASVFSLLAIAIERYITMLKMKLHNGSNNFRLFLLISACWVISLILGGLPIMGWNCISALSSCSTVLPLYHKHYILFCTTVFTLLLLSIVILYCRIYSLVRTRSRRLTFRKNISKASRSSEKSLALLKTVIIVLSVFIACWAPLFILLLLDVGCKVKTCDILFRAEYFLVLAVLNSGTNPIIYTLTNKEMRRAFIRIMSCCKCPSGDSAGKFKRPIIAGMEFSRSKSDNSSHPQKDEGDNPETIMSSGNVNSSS
# Sphingosine 1-phosphate receptor 5 (Homo sapiens), sequence (Q9H228 whole entry): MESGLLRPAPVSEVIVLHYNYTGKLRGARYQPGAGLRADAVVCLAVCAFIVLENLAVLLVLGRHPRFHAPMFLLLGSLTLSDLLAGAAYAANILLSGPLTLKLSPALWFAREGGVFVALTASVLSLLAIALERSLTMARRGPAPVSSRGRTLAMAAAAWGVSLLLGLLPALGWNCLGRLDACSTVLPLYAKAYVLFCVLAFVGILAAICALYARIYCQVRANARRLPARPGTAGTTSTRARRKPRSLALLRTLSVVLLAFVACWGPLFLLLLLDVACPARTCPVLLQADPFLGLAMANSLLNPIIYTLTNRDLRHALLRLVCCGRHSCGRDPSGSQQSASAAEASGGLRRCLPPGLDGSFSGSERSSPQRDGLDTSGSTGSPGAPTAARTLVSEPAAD
# Sphingosine 1-phosphate receptor 2 (Homo sapiens), sequence (O95136 whole entry): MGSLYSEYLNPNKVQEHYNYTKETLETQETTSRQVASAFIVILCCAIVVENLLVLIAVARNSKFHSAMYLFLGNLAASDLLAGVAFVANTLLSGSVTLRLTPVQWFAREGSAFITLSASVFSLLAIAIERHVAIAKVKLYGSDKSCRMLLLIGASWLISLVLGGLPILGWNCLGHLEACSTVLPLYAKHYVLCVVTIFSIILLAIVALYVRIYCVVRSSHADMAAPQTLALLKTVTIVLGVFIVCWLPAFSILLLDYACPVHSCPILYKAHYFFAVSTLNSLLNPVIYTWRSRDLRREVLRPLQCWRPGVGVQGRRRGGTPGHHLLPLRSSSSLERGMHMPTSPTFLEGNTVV
smiles,measurement,setting,value
CCCCCCc1cccc(NC(=O)[C@@H](N)CCP(=O)(O)O)c1,Ki,[1],4630 nM
same,Ki,[2],2840 nM
same,inhibition,[3],inactive
same,Activity,[4],Non-toxic
same,inhibition,[5],inactive
same,inhibition,[6],inactive
CCCCCCc1cccc(NC(=O)[C@H](N)CCP(=O)(O)O)c1,Activity,[7],Non-toxic
same,Ki,[1],77 nM
same,Ki,[2],18 nM
same,inhibition,[8],inactive
same,inhibition,[9],inactive
same,inhibition,[10],inactive
same,Activity,[11],inactive
same,Activity,[12],inactive
same,Activity,[13],inactive
same,inhibition,[14],Active
same,inhibition,[15],Active
same,inhibition,[16],Active
same,inhibition,[17],> 70%
same,inhibition,[18],> 70%
same,inhibition,[19],inactive
same,inhibition,[20],inactive
same,concentration at 5 h,[21],268 nM
same,Vd,[22],0.46 L/kg
same,half-life,[23],1.22 h
same,clearance,[24],4.63 mL/min/kg
same,inhibition,[3],Active
same,Activity,[25],Active
same,Activity,[4],Dose-dependent effect
same,Activity,[26],Non-toxic
same,inhibition,[5],Active
same,inhibition,[6],Active
same,inhibition,[27],Active
same,inhibition,[28],Active
same,Activity,[29],Non-toxic
same,inhibition,[30],Active
